Screening data as filed in PubChem BioAssay.
The list is not random: actives were taken first. Their share in the collection is about 29%.
Ecoli WT expand – blocks growth of wild type E. coli BW25113; OD600 absorbance; growth inhibition, % at 100 µM; actives 0.15% (n = 98,000); AID 710;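 active means growth inhibition above about 50% at one test dose, limit read from the data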;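 further: growth measured after 20 h incubation at 37 °C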
CYP2C9 act – increases human cytochrome P450 2C9 activity; P11712; recombinant CYP2C9, luciferin-H conversion, luminescence; stronger effect = higher value; factor 1 = untreated enzyme, 0 = blocked; activation factor at 5 µM; actives 1.4% (n = 96,000); AID 1024;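 active means activation factor of 2 or more for CYP2C9 at a 5 µM dose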;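 further: 0 = sulfaphenazole-blocked wells and 1 = vehicle-only wells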
Target sequence (P11712 whole entry, looked up): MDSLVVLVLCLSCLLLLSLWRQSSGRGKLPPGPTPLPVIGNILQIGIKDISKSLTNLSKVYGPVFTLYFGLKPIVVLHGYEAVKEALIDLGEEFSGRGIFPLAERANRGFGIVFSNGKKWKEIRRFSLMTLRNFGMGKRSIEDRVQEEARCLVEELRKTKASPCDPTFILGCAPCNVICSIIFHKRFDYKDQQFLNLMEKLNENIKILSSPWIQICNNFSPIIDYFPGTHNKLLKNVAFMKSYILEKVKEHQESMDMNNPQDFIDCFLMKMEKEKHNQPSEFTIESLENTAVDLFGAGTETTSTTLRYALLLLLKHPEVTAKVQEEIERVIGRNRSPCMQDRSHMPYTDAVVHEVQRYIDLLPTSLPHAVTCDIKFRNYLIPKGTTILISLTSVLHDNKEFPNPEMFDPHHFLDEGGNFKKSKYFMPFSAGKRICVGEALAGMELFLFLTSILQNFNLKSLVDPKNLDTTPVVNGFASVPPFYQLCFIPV
tolC growth inh – blocks growth of E. coli BW25113 tolC mutant; growth inhibition, % at 10 µM (by protocol); OD615; actives 2.2% (n = 65,000);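 active means growth inhibition at or above a cutoff equal to the mean over every tested compound plus 3 SD, cut at about 60% in these data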;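 further: growth measured after 20 h incubation at 37 °C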
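test system = E. coli BW25113 ΔtolC::kan bacteria | medium = LB with kanamycin 50 µg/mL | signal = OD at 615 nm | schedule = 37 °C, 20 h exposure | evaluation = % inhibition of E. coli growth | compound dosing = one dose of 10 µM final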
CYP2C19 inh – human CYP2C19 inhibition. AID 778. inhibition, % at 5 µM. P33261. CYP2C19 Supersomes, luciferin-H EGE luminescence, 30 min. actives 21% (n = 96,000);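 active means CYP2C19 inhibition above a set limit at 5 µM in the primary screen, cut at about 50% in these data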;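 further: plate controls were negative control wells for no effect and 2.5 mM tranylcypromine positive control for full effect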
CYP2C9 inhib – human CYP2C9 inhibition; CYP2C9 Supersomes, luciferin-H conversion, luminescence; P11712; actives 20% (n = 96,000); inhibition, % at 5 µM;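 active means blocking of liver enzyme CYP2C9 beyond about 50% at 5 µM, limit read from the data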
CYP2C19 activ – activators of human cytochrome P450 2C19. 96,000 tested, under 10 active. activation factor at 5 µM. P33261. recombinant CYP2C19, luciferin-H EGE luminescence; stronger effect = higher value; 0 = fully inhibited enzyme, 1 = untreated enzyme;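 active means activation factor of at least 2 at 5 µM in the primary screen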;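 further: 0 = wells with 2.5 mM tranylcypromine and 1 = vehicle-only wells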
* hit, by the source's call.

Results for CCOC(=O)COc1ccc2c(c1)c(C(=O)OCC)c(C)n2CC ?
Ecoli WT expand: 4; CYP2C9 act: 0.6; tolC growth inh: 53; CYP2C19 inh: 80*; CYP2C9 inhib: 40; CYP2C19 activ: 0.2

How did COc1ccc2c(c1OC)C(=O)N1C2SC[C@H]1C(=O)NC1CC(C)(C)NC(C)(C)C1 (stereo partly specified) do in these assays?
Ecoli WT expand: 1; CYP2C9 act: 1.1; tolC growth inh: -20; CYP2C19 inh: 3; CYP2C9 inhib: -13; CYP2C19 activ: 1

How did CCOc1ccc(C2C(C#N)=C(N)SC(N)=C2C#N)cc1OCC do in these assays?
Ecoli WT expand: 26; CYP2C9 act: 0.2; tolC growth inh: 20; CYP2C19 inh: 58*; CYP2C9 inhib: 84*; CYP2C19 activ: 0.4

How did CCCC(c1nnnn1Cc1ccccc1)N1CCN(c2ccccc2OC)CC1 (stereo unspecified) do in these assays?
Ecoli WT expand: 3; CYP2C9 act: 0.5; tolC growth inh: 3; CYP2C19 inh: 57*; CYP2C9 inhib: 49; CYP2C19 activ: 0.4

What do the screens show for `O=C(Nc1cnn(Cc2ccccc2)c1)NC12CC3CC(CC(C3)C1)C2`?
Ecoli WT expand: 9; CYP2C9 act: 1; CYP2C19 inh: 0; CYP2C9 inhib: 3; CYP2C19 activ: 1

What do the screens show for `CCOC(=O)c1cnc(-n2nc(C)cc2C)nc1Nc1ccccc1OC`?
Ecoli WT expand: -8; CYP2C9 act: 1; CYP2C19 inh: -5; CYP2C9 inhib: 5; CYP2C19 activ: 1.1

Results for CCN(C(=O)c1ccnc(C(C)(C)C)c1)c1ccccc1 ?
Ecoli WT expand: 4; CYP2C9 act: 0.6; tolC growth inh: 8; CYP2C19 inh: 61*; CYP2C9 inhib: 45; CYP2C19 activ: 0.4

How did CC1CCc2ccccc2N1C(=O)c1cccs1 (stereo unspecified) do in these assays?
Ecoli WT expand: 0; CYP2C9 act: 0.7; tolC growth inh: 9; CYP2C19 inh: 22; CYP2C9 inhib: 28; CYP2C19 activ: 0.8

What do the screens show for `CNC(=S)N1N=C(c2ccc(C)cc2)CC1c1ccc(Cl)cc1` (stereo unspecified)?
Ecoli WT expand: -15; CYP2C9 act: 0.1; CYP2C19 inh: 29; CYP2C9 inhib: 90*; CYP2C19 activ: 0.7

What do the screens show for `Cc1ccc(Oc2ncc(CN3CCOCC3)s2)cc1`?
Ecoli WT expand: 8; CYP2C9 act: 0.8; CYP2C19 inh: 79*; CYP2C9 inhib: 21; CYP2C19 activ: 0.2

How did CCC(NC(=O)NCc1ccc2c(c1)OCO2)(C(F)(F)F)C(F)(F)F do in these assays?
Ecoli WT expand: 12; CYP2C9 act: 0.5; tolC growth inh: 14; CYP2C19 inh: 86*; CYP2C9 inhib: 52*; CYP2C19 activ: 0.1

How did COc1cc(NC(=O)CSc2nnnn2-c2ccccc2)cc(OC)c1OC do in these assays?
Ecoli WT expand: 3; CYP2C9 act: 1.1; tolC growth inh: -1; CYP2C19 inh: -4; CYP2C9 inhib: -6; CYP2C19 activ: 1

What do the screens show for `Cc1ccsc1C(=O)Nc1ccccc1N1CCOCC1`?
Ecoli WT expand: 3; CYP2C9 act: 1.1; CYP2C19 inh: 7; CYP2C9 inhib: -11; CYP2C19 activ: 0.9

Results for CC(/C=N/NC(=O)C(O)c1ccccc1)=C\c1ccccc1 (stereo unspecified) ?
Ecoli WT expand: 5; CYP2C9 act: 0.7; CYP2C19 inh: 22; CYP2C9 inhib: 33; CYP2C19 activ: 0.8

How did COc1ccc(S(=O)(=O)n2c(CCN3CCOCC3)nc3ccccc32)cc1 do in these assays?
Ecoli WT expand: 5; CYP2C9 act: 1.7; tolC growth inh: 5; CYP2C19 inh: 13; CYP2C9 inhib: -67; CYP2C19 activ: 0.9

How did NC(=O)c1cccc2c(=O)oc3ccccc3c12 do in these assays?
Ecoli WT expand: 1; CYP2C9 act: 1; tolC growth inh: 6; CYP2C19 inh: 4; CYP2C9 inhib: 2; CYP2C19 activ: 1

Results for Cc1ccccc1-c1nc(-c2cccnc2)no1 ?
Ecoli WT expand: 3; CYP2C9 act: 0.6; tolC growth inh: 3; CYP2C19 inh: 62*; CYP2C9 inhib: 36; CYP2C19 activ: 0.4

How did CCC(C)(C)NC(=O)CN(C(=O)CNS(=O)(=O)c1ccccc1)c1ccccc1 do in these assays?
Ecoli WT expand: 3; CYP2C9 act: 1; tolC growth inh: -7; CYP2C19 inh: 10; CYP2C9 inhib: -2; CYP2C19 activ: 0.9

What do the screens show for `CCOC(=O)c1cnc2c(C)cccc2c1NCc1ccco1`?
Ecoli WT expand: 14; CYP2C9 act: 0.5; tolC growth inh: 17; CYP2C19 inh: 47; CYP2C9 inhib: 49; CYP2C19 activ: 0.5

How did CCOc1ccc2nc(Nc3nc4c(c(=O)[nH]3)CCC4)nc(C)c2c1 do in these assays?
tolC growth inh: 5

What do the screens show for `c1cn2c(NC3CCCC3)c(-c3ccc(N4CCOCC4)cc3)nc2cn1`?
Ecoli WT expand: -1; CYP2C9 act: 0; tolC growth inh: -4; CYP2C19 inh: 95*; CYP2C9 inhib: 98*; CYP2C19 activ: 0

What do the screens show for `COc1ccc(OC)c(NC(=O)Cc2nn(C)c(=O)c3ccccc23)c1`?
Ecoli WT expand: 0; tolC growth inh: -11

How did COCC(=O)NC(C)c1nc2ccccc2[nH]1 (stereo unspecified) do in these assays?
Ecoli WT expand: 1; CYP2C9 act: 1.2; tolC growth inh: -6; CYP2C19 inh: -10; CYP2C9 inhib: -18; CYP2C19 activ: 1.1

What do the screens show for `COc1ccc(CCNC(=S)NC(=O)c2ccccc2)cc1OC`?
Ecoli WT expand: -14; CYP2C9 act: 0.7; CYP2C19 inh: 61*; CYP2C9 inhib: 28; CYP2C19 activ: 0.4

Results for O=C(C1CCCN(S(=O)(=O)c2cnc[nH]2)C1)N(CCc1ccccc1)Cc1ccccc1 (stereo unspecified) ?
Ecoli WT expand: 1; CYP2C9 act: 0.5; tolC growth inh: 19; CYP2C19 inh: 74*; CYP2C9 inhib: 47; CYP2C19 activ: 0.3

Results for CC(=O)Nc1ccc2[nH]c3ccccc3c2c1 ?
Ecoli WT expand: -2; CYP2C9 act: 0.9; tolC growth inh: -18; CYP2C19 inh: 73*; CYP2C9 inhib: 10; CYP2C19 activ: 0.3
